The EternaBench riboswitch data

Tested on: MS2 coat protein
Assay: apparent Kd, MS2 coat protein; higher = weaker binding; RNA-MaP array; FMN 200 µM where present
How it was run: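 Two titrations, one without ligand and one with constant ligand, were run with SNAP-549-labelled MS2 coat protein from 0.7 or 1.5 nM, doubling to 3 µM. The targets were designs transcribed by stalled E. coli RNA polymerase on Illumina sequencing-chip clusters, in 100 mM Tris-HCl pH 7.5, 80 mM KCl, 4 mM MgCl2, BSA, DTT, yeast tRNA and Tween-20. The apparent Kd is the median of filtered per-cluster binding-curve fits, with green signal normalised to red-channel RNA signal and control-cluster median Fmax.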

[1] = designed as: ON switch for flavin mononucleotide, no ligand
[2] = ligand present: flavin mononucleotide, designed as: ON switch for flavin mononucleotide
[3] = designed as: OFF switch for flavin mononucleotide, no ligand
[4] = ligand present: flavin mononucleotide, designed as: OFF switch for flavin mononucleotide

Sequence | apparent Kd [1] | apparent Kd [2] | apparent Kd [3] | apparent Kd [4]
UGCUACGUUUCGUAGCAGUGUCAUCGAGAAGGCCCUGACAUGAGGAUCACCCAUGUUGUUACAUGGGAGGAUAUCGAUGAUACC | 11.8 nM | 5.25 nM |  | 
CGAGCUCGUGUGAGGAUAUACCUAUGGAUACAUAGGUAGAAGGCACAUGAGGAUCACCCAUGUCCUAGAGCUCG |  |  | 92 nM | 679 nM
GGCCGUUUACAUGAGGAUCACCCAUGUCCGGAUUGUUGGCCCAGAAGGCAUUACGAAUUCGGCUAUGAGGAUAUGGGUUACAAG | 215 nM | 119 nM |  | 
AGAAAGUGAGGAUAUACAUGAGGAUCACCCAUGUAGAACGAGAGUUAUAAAAAUGGAAGUAGAAGGCGCAAAAG |  |  | 37.1 nM | 37.2 nM
AGAAACUAGGAGAAGGACAUAUGAUUAAGACGAAACAUGAGGAUCACCCAUGUAGGAUAUCCUAGUUUCAGGAUCGUGAGAUCA |  |  | 7.58 nM | 15.3 nM
UUUUUUUUUGUGAGGAUAUACUUUUUUUUUUUUUUGUAGAAGGCACAUGAGGAUCACCCAUGUUUUUUUUUCUC |  |  | 11.7 nM | 11.3 nM
UCAUACGUUGAGGAUAUGUCAGUUAGUAUAUUUACAGAAGGCGAUACAUGAGGAUCACCCAUGUUUAUGGGCAU |  |  | 219 nM | 298 nM
UUAGGCUGAAGAUCAAUUAAUUAACAUGAGGAUCACCCAUGUAAGGAUAUCAGCUCGAUUAGAGCUGAGAAGGUACAUGCAGCC |  |  | 110 nM | 565 nM
GCAGGUUAAGUCAGGAUAUACCUAUGGAUACAUAGGUAGAAGGGACAUGAGGAUCACCCAUGUGACUCGCCUGC |  |  | 26.9 nM | 95.8 nM
ACCGACACUUACAUGAGGAUCACCCAUGUGUGUAAUCGGACACAGGAUAUCCAUGGUAAGUAUCGGGAGAAGGGUGGAAAGAAA | 88.9 nM | 233 nM |  | 
UUGAUUAUACAAGGAUAUCAAUUGUAAUUAAGACUUACAUGAGGAUCACCCAUGUUAAUAUUUUUUGAGAAGGUGUAUUUUCAG | 25.4 nM | 21.9 nM |  | 
UUACUCAUGUAAGGAUAUGCAGCCGUGUCGGCUGCAGAAGGUACUAUAAUACAUGAGGAUCACCCAUGUCUAUAAAAUAAAGAC | 48 nM | 26.8 nM |  | 
UAGGACUACGUAGGAUAUUAAAUCAUGUACUACAUGAGGAUCACCCAUGUUAAUUUAUCAUCAGCUGAGAAGGACGUGGUAAAU | 104 nM | 61.7 nM |  | 
CUGGGUAAAAUGGGAGGUAGCUGGCAGGAUAUGACAUGAGGAUCACCCAUGUGGAGAUCUUGGGAUCAGAAGGGCCUGUGACCU |  |  | 205 nM | 119 nM
GUCAGCUCGUCAGGAUAUACAUGAUAGAUCGAUUAAUUAAUUAAUUUAACAUGAGGAUCACCCAUGUAGAAGGGACGAGCUGAU |  |  | 109 nM | 84.2 nM
CGUUGUAACGCAGGAUAUCCAAAGCUUUUUGCAGGAGAAGGGUGUUACAUGAGGAUCACCCAUGUGAAGGCCCGCAUUCCUCAU |  |  | 5.57 nM | 6.41 nM
CUUGUGUUAGGAUAUGCGUUUCCGGUGCGUCACUGGAUCUGGCAGAAGGGACAUGAGGAUCACCCAUGUUUGGC |  |  | 38.7 nM | 31 nM
GAAGCACGCAUUAACAUGAGGAUCACCCAUGUGAAAACACGUGAGGAUAUCGAUCUGAAGAAGAUCGAGAAGGCACCGUGCUAA | 5.53 nM | 5.11 nM |  | 
UUGGACGUCGUAGGAUAUGUAGGAUAGUCCUACAUGAGGAUCACCCAUGUUGACAUGGAAGAAGGACAGAAGGACGAUGUCCAU | 553 nM | 35.4 nM |  | 
AACGCGGAAAUCGCAAUACAUGAGGAUCACCCAUGUAGAUCGCAGGAUAUGGUCUAGUCAGUGGUCCAGAAGGGUGAUCAGAAC | 125 nM | 74.5 nM |  | 
GCGUGACAUGAGGAUCACCCAUGUGAGGAUAUCUGGACACUCUUUAUUUUAGAUGUCCAGAGAAGGCACAUGCU |  |  | 238 nM | 126 nM
UUAUGGAUCACAGGAUAUCCAAGGGCGCGUCUGGCGCGCUCACAUGAGGAUCACCCAUGUCGAGUGGAGAAGGGUGGUUGACGG | 466 nM | 68.3 nM |  | 
GGGCCGCUACGCCGGCUCCACGCACAGGAUAUGCAGUUACAUGAGGAUCACCCAUGUGGCCAUGUGCAGAAGGGUGGUUCGCGA | 85.3 nM | 28.6 nM |  | 
UAAAUGUGAGGAUAUUCGUAGUACUCGGAGACGAGUAUUACGGAGAAGGCACAUGAGGAUCACCCAUGUUCCUU |  |  | 21.3 nM | 188 nM

Sequence | apparent Kd [1] | apparent Kd [2] | apparent Kd [3] | apparent Kd [4]
AGGAAGUGAGGAUAUGCAGUGGCCUGUAGACGCAAGCACUUGUAGAAGGCACAUGAGGAUCACCCAUGUUUAAA |  |  | 35.8 nM | 34.2 nM
AUAUCAAGCAAGGAUAUGCAAAUGGUUAUUUAUGCAGAAGGUGCGACAUGAGGAUCACCCAUGUUUCUGGGUUU |  |  | 87.7 nM | 134 nM
UACAUUUAACAGAAGGCGUUUAUAUAUAACUUACGAGGAUAUGUAUAACAUGAGGAUCACCCAUGUAACAUGGAGAGAAUAUCU | 43.1 nM | 26.6 nM |  | 
UCAUAUAUACAAGGAUAUCAAUUAUUUAUACAUCCUACAUGAGGAUCACCCAUGUUUUUAUAUUUUGAGAAGGUGUAAUGUCUU | 21.1 nM | 27.5 nM |  | 
UCUGUUCAAGGAUAUGCGUAAUGUGUUACGGCACGAGGUCUACAUGAGGAUCACCCAUGUAGAAGGUGAUCAGA |  |  | 21.5 nM | 22.2 nM
AGGUCAACCACAGGAUAUGGCUAGCAUAGCUAGCCAGAAGGGUGGUCAUAUCCAUGUAAAUACAUGAGGAUCACCCAUGUAUCC | 209 nM | 79.8 nM |  | 
ACAAGAUCAGGAUAUACAUGAGGAUCACCCAUGUUUAUCAAAAAAAAACUUUCUUUAUGUAGAAGGGAUCUUGU |  |  | 13.8 nM | 13.6 nM
GGUACUCAAAGAGUACCAAUACGAACAUGAGGAUCACCCAUGUAGGAUAUGCUACUCGAAGAGUAGCAGAAGGACAUGUGCCUA |  |  | 16.9 nM | 113 nM
UGGUCAUCAUCAGGAUAUUAACAUGGGCUACAUUAAGAAGGGAUAGUGGGAGAGGAAGUGAAACAUGAGGAUCACCCAUGUUGU | 32.9 nM | 16.2 nM |  | 
GGAUAGGACAGAGGAUAUACCUGCUAGAGAUACUAGCAAAAUUUCCUCACAUGAGGAUCACCCAUGUAGAAGGCUGUCCUAUCG |  |  | 8.45 nM | 109 nM
AGAUAACACCAGAAGGACAUGAGGAUCACCCAUGUAGGAUAUGGGCAUCACUCGAGAAAGAAACAACCAAAAGGACACGCGGUC | 51 nM | 8.36 nM |  | 
GCGUUGCACGAGAAGGCCAAUACAUGAGGAUCACCCAUGUUAAAAUGUUUUGGAGGAUAUCGAUCAUCUACAAUAAAGCAACGC |  |  | 12.6 nM | 11.6 nM
GUGCGGUGAGGAUAUACGUAGGUACAGAUCUGUGUGUUCCUACAUGAGGAUCACCCAUGUAGAAGGCAUGGCAC |  |  | 49.6 nM | 136 nM
GAAUUCGCAUGAGGAUAUGCACUCAUUUCAUGUGCAGAAGGUAUAUCAUUAGACAUGAGGAUCACCCAUGUAUUGGUCAAUAAC | 17.8 nM | 14.8 nM |  | 
UUAAAUCAUGUAGGAUAUGCAUGGCGAAGCUACGCAGAAGGACAUGAGGAUCACCCAUGUUAUAGCUUCCAAGUUAGGAGGCAA |  |  | 85.7 nM | 191 nM
GCUGGACAAGGAUAUACAUUCGUGCUUCGGCACGUAAGAUCACAUGAGGAUCACCCAUGUAGAAGGUGUCCAGC |  |  | 67.8 nM | 612 nM
AGCAAGUAUACAUGAGGAUCACCCAUGUUUUUUAGGGUUUUCAGAAGGUACAUUUUGAGAUAGAGUAAGGAUAUGAAAUAUGCG | 101 nM | 45.7 nM |  | 
UAUUAAUACGAAGGAUAUGGUUACAUGAGGAUCACCCAUGUAUGUAUAUUGAUCUAGUUUUUUAACCAGAAGGUCGUGAGUAAA |  |  | 30.6 nM | 48.6 nM
UGUCUAUUUGAAGGAUAUCUAAGCAUAAACCGUAGAGAAGGUCAAUUAUACAUGAGGAUCACCCAUGUUGAGAUUGAUGGGUUU |  |  | 16.9 nM | 17.8 nM
AAAUAGGUAGGAUAUACAUGGAUAUACAUUCAUGUGGACCUACAUGAGGAUCACCCAUGUAGAAGGACCUAGUA |  |  | 40.2 nM | 43.7 nM
CCAGCGUAUGUGAGGAUAUGCUGGUCCUUGGAUCAGCAGAAGGCACAUGAGGAUCACCCAUGUGGAGACGUUGG |  |  | 21.8 nM | 102 nM
AGAGAGUGACAGAAGGGCAAGCUCGAUUGCGGAGAACGCGAUCGAGCUUGCAGGAUAUGUUGAACAUGAGGAUCACCCAUGUCA | 7.98 nM | 6.94 nM |  | 
UGUGCGUAUGUGAGGAUAUGCUGGUCCUUGGCUCGGCAGAAGGCACAUGAGGAUCACCCAUGUGGUGUCGUACC |  |  | 38.6 nM | 189 nM
CGCAAGUAUACAUGAGGAUCACCCAUGUCAGAAAGGGUAAUCAGAAGGUACUAUUAGAGAUAGAGUAAGGAUAUGAAAUUUGCG | 718 nM | 138 nM |  | 
